The values that follow come from ChEMBL document CHEMBL1134525, “Novel N-(arylalkyl)indol-3-ylglyoxylylamides targeted as ligands of the benzodiazepine receptor: synthesis, biological evaluation, and molecular modeling analysis of the structure-activity relationships” (J Med Chem, 2001).

“And” between values parts separate entries of the source, which are not always exact repeats. Equal entries are not always repeated.

Assay [1] concerns the target GABA A receptor alpha-5/beta-3/gamma-2 (Rattus norvegicus, UniProt P18508+P19969+P63079). As to the kind of experiment: Inhibition of [3H]flumazenil binding to rat alpha-5-beta-3-gamma-2 GABA-A receptor subunits expressed in HEK293 cells. Type of assay: cell-based. An outline of the steps: (§1)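 Membranes came from HEK293 clonal lines expressing rat GABAA subtypes, grown in MEM/EBSS with 10% FCS, 2 mM glutamine and penicillin/streptomycin at 37 °C in 5% CO2. Membranes were homogenized and centrifuged (48 000 × g, 30 min, 4 °C) in 10 mM K-phosphate pH 7.4 and resuspended with 100 mM KCl. […] Nonspecific binding was defined with 10^-5 M diazepam. Results are the mean of three determinations.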

Assay [2] is described as follows: Ratio of Ki with out GABA and with GABA.
In assay [3] the target is GABA-A receptor; alpha-1/beta-2/gamma-2 (Rattus norvegicus, UniProt P18508+P62813+P63138). Nature of the assay: Inhibition of [3H]flumazenil binding to rat alpha-1-beta-2-gamma-2 GABA-A receptor subunits expressed in HEK293 cells. Type of assay: cell-based. A digest of the protocol: as §1
Chain of GABA-A receptor; alpha-1/beta-2/gamma-2 (P18508 whole entry): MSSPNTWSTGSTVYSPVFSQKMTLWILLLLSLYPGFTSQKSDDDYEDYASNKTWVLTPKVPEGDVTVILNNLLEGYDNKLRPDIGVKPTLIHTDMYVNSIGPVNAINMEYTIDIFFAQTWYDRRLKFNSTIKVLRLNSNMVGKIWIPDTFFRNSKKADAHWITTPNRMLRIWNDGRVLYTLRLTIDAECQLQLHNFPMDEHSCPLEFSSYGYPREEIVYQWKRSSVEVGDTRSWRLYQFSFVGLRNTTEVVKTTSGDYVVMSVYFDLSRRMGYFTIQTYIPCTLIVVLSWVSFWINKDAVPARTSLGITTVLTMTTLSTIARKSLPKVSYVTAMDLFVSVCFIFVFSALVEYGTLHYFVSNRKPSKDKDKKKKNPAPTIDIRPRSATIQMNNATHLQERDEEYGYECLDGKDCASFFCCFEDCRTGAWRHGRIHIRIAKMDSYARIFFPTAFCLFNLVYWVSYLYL
Chain of GABA-A receptor; alpha-1/beta-2/gamma-2 (P62813 whole entry): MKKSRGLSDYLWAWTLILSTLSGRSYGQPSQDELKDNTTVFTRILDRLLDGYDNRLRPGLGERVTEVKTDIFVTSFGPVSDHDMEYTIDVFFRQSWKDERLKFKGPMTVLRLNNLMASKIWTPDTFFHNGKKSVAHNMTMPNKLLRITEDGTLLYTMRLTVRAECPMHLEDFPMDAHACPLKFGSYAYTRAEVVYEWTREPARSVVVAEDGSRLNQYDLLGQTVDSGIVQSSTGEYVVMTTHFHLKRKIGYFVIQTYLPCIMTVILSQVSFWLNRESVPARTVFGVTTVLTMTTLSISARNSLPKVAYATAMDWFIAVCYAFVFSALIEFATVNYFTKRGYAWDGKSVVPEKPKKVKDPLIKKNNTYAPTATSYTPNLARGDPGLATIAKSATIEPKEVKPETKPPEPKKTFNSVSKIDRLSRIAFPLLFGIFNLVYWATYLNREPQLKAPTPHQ
Chain of GABA-A receptor; alpha-1/beta-2/gamma-2 (P63138 whole entry): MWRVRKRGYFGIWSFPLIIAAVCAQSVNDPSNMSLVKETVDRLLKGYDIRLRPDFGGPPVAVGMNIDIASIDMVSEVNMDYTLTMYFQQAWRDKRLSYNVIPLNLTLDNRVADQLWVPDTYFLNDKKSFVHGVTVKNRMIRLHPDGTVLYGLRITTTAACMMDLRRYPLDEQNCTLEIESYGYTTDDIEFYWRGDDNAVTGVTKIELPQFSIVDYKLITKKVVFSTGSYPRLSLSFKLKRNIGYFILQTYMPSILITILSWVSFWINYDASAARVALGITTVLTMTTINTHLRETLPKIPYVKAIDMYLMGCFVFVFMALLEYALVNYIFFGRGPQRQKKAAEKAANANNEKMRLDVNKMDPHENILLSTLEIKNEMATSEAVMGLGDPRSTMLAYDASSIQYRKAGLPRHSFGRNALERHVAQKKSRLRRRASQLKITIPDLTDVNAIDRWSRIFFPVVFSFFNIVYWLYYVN
Assay [4] deals with GABA A receptor alpha-3/beta-2/gamma-2 (Rattus norvegicus, UniProt P18508+P20236+P63138). Nature of the assay: (§2) Inhibition of [3H]flumazenil binding to rat alpha-3-beta-2-gamma-2 GABA-A receptor subunits expressed in HEK293 cells. Type of assay: cell-based. A digest of the protocol:
as §1

Assay [5] has as its target GABA-A receptor; anion channel. As to the kind of experiment: Inhibition of [3H]- flumazenil binding to benzodiazepine receptor in bovine brain membranes. The class given is cell membranes. An outline of the steps:
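Bovine brain membranes were freeze-thawed, washed by suspension and centrifugation in 50 mM tris-citrate pH 7.4, then used for competition binding against [3H]flumazenil. Specific binding inhibition was first measured at a fixed 10 µM. Protein was measured by the Lowry method.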

Assay [6] deals with T1, GABA-A receptor; anion channel (Bos taurus) (UniProt P10063+P08220+P20237+P08219+P10064+P22300). As to the kind of experiment: Inhibition of [3H]- flumazenil binding to benzodiazepine receptor in bovine brain membranes at a dose of 10 uM. The class given is cell membranes. An outline of the steps: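 Bovine brain membranes were freeze-thawed, washed by suspension and centrifugation in 50 mM tris-citrate pH 7.4, then used for competition binding against [3H]flumazenil. Specific binding inhibition was first measured at a fixed 10 µM. […] Protein was measured by the Lowry method.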

The target in assay [7] is T1, GABA-A receptor; anion channel (Bos taurus). Nature of the assay: Relative bindign to GABA-A receptor in the presence and absence of GABA (GABA shift), Ki(-GABA)/Ki(+GABA). Type of assay: protein-complex assay. A digest of the protocol:
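[3H]flumazenil displacement Ki was measured both with and without GABA, using exhaustively washed bovine brain membranes or HEK293 membranes expressing rat α1β2γ2, α3β2γ2 or α5β3γ2. GABA ratio = Ki(without GABA)/Ki(with GABA).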

Assay [8] concerns the target GABA A receptor alpha-5/beta-3/gamma-2 (Rattus norvegicus) (UniProt P18508+P19969+P63079). The settings on record: HEK293, 10 uM.
Assay [9] has as its target GABA A receptor alpha-3/beta-2/gamma-2 (Rattus norvegicus) (UniProt P18508+P20236+P63138). The description is as §2. The class given is cell-based. A digest of the protocol:
as §1

Chain of GABA A receptor alpha-5/beta-3/gamma-2 (P18508 whole entry): as the sequence (P18508 whole entry) above
Chain of GABA A receptor alpha-5/beta-3/gamma-2 (P19969 whole entry): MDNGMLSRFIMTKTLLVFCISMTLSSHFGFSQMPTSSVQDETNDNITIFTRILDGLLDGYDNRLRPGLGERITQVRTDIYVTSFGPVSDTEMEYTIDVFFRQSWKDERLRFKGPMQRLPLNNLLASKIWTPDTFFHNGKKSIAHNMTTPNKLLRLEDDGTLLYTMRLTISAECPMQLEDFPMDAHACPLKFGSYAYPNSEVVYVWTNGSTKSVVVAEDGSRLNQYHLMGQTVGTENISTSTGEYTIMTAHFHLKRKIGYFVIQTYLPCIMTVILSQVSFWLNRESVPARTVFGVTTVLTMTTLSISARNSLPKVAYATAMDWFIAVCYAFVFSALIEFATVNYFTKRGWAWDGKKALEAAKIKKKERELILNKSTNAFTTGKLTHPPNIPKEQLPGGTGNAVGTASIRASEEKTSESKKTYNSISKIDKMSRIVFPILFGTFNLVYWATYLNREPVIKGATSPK
Chain of GABA A receptor alpha-5/beta-3/gamma-2 (P63079 whole entry): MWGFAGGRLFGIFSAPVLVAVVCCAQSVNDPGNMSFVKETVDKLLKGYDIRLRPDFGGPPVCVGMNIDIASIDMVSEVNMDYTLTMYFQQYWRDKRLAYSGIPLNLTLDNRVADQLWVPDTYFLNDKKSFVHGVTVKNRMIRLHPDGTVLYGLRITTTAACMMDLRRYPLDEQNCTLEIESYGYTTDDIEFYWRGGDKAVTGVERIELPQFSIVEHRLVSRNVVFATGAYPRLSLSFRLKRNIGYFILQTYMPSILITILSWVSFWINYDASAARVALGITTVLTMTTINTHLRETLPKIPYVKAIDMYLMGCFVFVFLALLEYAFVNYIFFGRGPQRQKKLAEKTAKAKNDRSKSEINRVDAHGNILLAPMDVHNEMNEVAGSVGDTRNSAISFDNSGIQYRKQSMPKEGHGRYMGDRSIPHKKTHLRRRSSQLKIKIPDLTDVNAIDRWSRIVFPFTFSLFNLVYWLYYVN
Chain of GABA A receptor alpha-3/beta-2/gamma-2 (P18508 whole entry): as the sequence (P18508 whole entry) above
Chain of GABA A receptor alpha-3/beta-2/gamma-2 (P20236 whole entry): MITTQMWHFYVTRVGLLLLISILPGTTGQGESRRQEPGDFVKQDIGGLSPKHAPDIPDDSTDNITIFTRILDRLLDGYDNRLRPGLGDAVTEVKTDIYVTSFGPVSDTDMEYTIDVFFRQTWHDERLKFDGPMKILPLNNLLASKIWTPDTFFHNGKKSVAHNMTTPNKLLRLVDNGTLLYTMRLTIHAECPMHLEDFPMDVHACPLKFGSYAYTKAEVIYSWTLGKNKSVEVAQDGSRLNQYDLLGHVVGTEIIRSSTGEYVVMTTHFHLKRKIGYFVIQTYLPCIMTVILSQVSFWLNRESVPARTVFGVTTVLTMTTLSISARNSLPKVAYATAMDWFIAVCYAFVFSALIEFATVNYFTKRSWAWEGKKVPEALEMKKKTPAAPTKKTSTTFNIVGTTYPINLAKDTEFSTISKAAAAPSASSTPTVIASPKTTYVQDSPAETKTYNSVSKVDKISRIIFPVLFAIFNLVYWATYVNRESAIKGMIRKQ
Chain of GABA A receptor alpha-3/beta-2/gamma-2 (P63138 whole entry): as the sequence (P63138 whole entry) above

Usually Ki stands for a measure of affinity in units of concentration, obtained from inhibition or displacement. Low values mean tighter binding, high ones weaker binding. For the compound `O=C(NNc1ccc([N+](=O)[O-])cc1)C(=O)c1c[nH]c2ccccc12`, the values for the inhibition constant (Ki) in assay [1], in assay [3] and in [4] were 43 nM, 25 nM and 40 nM, respectively. The Ratio in [2] is 0.96 and 0.98 and 0.8.

`C[C@@H](NC(=O)C(=O)c1c[nH]c2ccc(Cl)cc12)c1ccc([N+](=O)[O-])cc1` gave an inhibition constant Ki in assay [5] of 695 nM.

Compound `COc1ccc(CNC(=O)C(=O)c2c[nH]c3ccc(OC)cc23)cc1` gave a Ki in assay [5] of 494 nM.

By inhibition is commonly meant the drop in the measured response relative to a control, in per cent. A higher inhibition goes with a strong effect. As to `O=C(N[C@H]1CCc2ccccc21)C(=O)c1c[nH]c2ccccc12`, the inhibition in assay [6] is below 80%.

In assay [5], `O=C(NCc1ccc([N+](=O)[O-])cc1)C(=O)c1c[nH]c2ccc([N+](=O)[O-])cc12` came in with an inhibitory constant (Ki) of 620 nM.

`O=C(NCc1ccc(Cl)cc1)C(=O)c1c[nH]c2ccc([N+](=O)[O-])cc12` came in with an inhibition in [6] below 80%.

The compound `C[C@@H](NC(=O)C(=O)c1c[nH]c2ccccc12)c1ccc([N+](=O)[O-])cc1` had an inhibition in assay [6] below 80%.

The compound `COc1ccc(C(C)NC(=O)C(=O)c2c[nH]c3ccc([N+](=O)[O-])cc23)cc1OC` (racemic) yielded an inhibitory constant (Ki) in assay [5] of 55 nM.

As for `C[C@H](NC(=O)C(=O)c1c[nH]c2ccccc12)c1ccccc1`, the inhibition in assay [6] was below 80%.

As to `O=C(N[C@@H]1CCc2ccccc21)C(=O)c1c[nH]c2ccc([N+](=O)[O-])cc12`, the Ki in assay [1] is 95 nM; in assay [3] it was 9 nM; in [4], 1960 nM; in assay [5] it was 28 nM. Moreover, the Ratio is 1.12 and 0.98 in [2]; 1.13 in assay [7].

Turning to `O=C(N[C@H]1CCc2ccccc21)C(=O)c1c[nH]c2ccc([N+](=O)[O-])cc12`, in assay [6], the inhibition is below 80%.

In assay [6], `COc1ccc2[nH]cc(C(=O)C(=O)NNc3ccc([N+](=O)[O-])cc3)c2c1` came in with an inhibition below 80%.

As to `CCOC(=O)[C@@H](C)NC(=O)C(=O)c1c[nH]c2ccc([N+](=O)[O-])cc12`, the Ki in assay [5] was 45 nM.

As for `Cc1ccc(-c2nc3ccc(C)cn3c2CC(=O)N(C)C)cc1`, the inhibition in assay [8] was determined as 35%.

Consider `C[C@@H](NC(=O)C(=O)c1c[nH]c2ccc(Cl)cc12)c1ccccc1`, for which the inhibition in assay [6] was below 80%.

As for `C[C@H](NC(=O)C(=O)c1c[nH]c2ccc(Cl)cc12)c1ccccc1`, in assay [5], the inhibitory constant (Ki) was 100 nM.

Turning to `O=C(NC(CO)c1ccccc1)C(=O)c1c[nH]c2ccccc12` (racemic), the inhibition in [6] was below 80%.

For `CCOC(=O)CNC(=O)C(=O)c1c[nH]c2ccc([N+](=O)[O-])cc12`, in assay [5], the Ki was 2700 nM.

Compound `COc1ccc(NNC(=O)C(=O)c2c[nH]c3ccc(Cl)cc23)cc1` returned an inhibition in assay [6] below 80%.

In assay [5], `C[C@@H](NC(=O)C(=O)c1c[nH]c2ccc([N+](=O)[O-])cc12)c1ccc([N+](=O)[O-])cc1` had a Ki of 78 nM.

Regarding `O=C(N[C@@H]1CCc2ccccc21)C(=O)c1c[nH]c2ccccc12`, the inhibitory constant (Ki) in assay [1] came to 2160 nM; in assay [3], 225 nM; in assay [5], 675 nM. The compound also gave an inhibition in assay [9] of 28%.

Turning to `CCOC(=O)[C@H](C)NC(=O)C(=O)c1c[nH]c2ccc([N+](=O)[O-])cc12`, the Ki in assay [5] stood at 1950 nM.

Regarding `C[C@H](NC(=O)C(=O)c1c[nH]c2ccc([N+](=O)[O-])cc12)c1ccc([N+](=O)[O-])cc1`, in [6], the inhibition was below 80%.

`Cc1ccc([C@@H](C)NC(=O)C(=O)c2c[nH]c3ccc(Cl)cc23)cc1`: affinity in assay [5] was put at a Ki of 105 nM.

In the case of `Cc1ccc([C@H](C)NC(=O)C(=O)c2c[nH]c3ccc([N+](=O)[O-])cc23)cc1`, the inhibition in [6] is below 80%.

In [6], `COc1ccc2[nH]cc(C(=O)C(=O)NCc3ccc(Cl)cc3)c2c1` gave an inhibition below 80%.

`O=C(NC1Cc2ccccc2C1)C(=O)c1c[nH]c2ccc(Cl)cc12` came in with an inhibition in assay [6] below 80%.

For the compound `C[C@H](NC(=O)C(=O)c1c[nH]c2ccccc12)c1ccc([N+](=O)[O-])cc1`, the inhibition in assay [6] is below 80%.

Turning to `COc1ccc(CNC(=O)C(=O)c2c[nH]c3ccc([N+](=O)[O-])cc23)cc1`, the inhibition constant Ki is 126 nM in [1], 42 nM in [3] and 137 nM in [4]. Also, the Ratio in [2] was 1.11 and 0.96 and 0.9.

For `O=C(NC(CO)c1ccccc1)C(=O)c1c[nH]c2ccc([N+](=O)[O-])cc12` (racemic), the inhibition in [6] is below 80%.

`C[C@H](NC(=O)C(=O)c1c[nH]c2ccc([N+](=O)[O-])cc12)c1ccccc1` returned an inhibition in assay [6] below 80%.

As to `N#CC(NC(=O)C(=O)c1c[nH]c2ccc([N+](=O)[O-])cc12)c1ccccc1` (racemic), the Ki in assay [5] stood at 241 nM.

`Cc1ccc([C@@H](C)NC(=O)C(=O)c2c[nH]c3ccccc23)cc1` came in with a Ki in [5] of 1150 nM.

Regarding `O=C(NCc1ccc([N+](=O)[O-])cc1)C(=O)c1c[nH]c2ccccc12`, the inhibition constant (Ki) came out at 58 nM in assay [1], 16 nM in assay [3], 1600 nM in assay [4] and 21 nM in [5]. Besides, the Ratio in [2] is 0.9 and 0.91 and 0.73.

The compound `CCOC(=O)C(NC(=O)C(=O)c1c[nH]c2ccccc12)c1ccccc1` (racemic) displayed an inhibition in assay [6] below 80%.

In the case of `CCOC(=O)C(NC(=O)C(=O)c1c[nH]c2ccc([N+](=O)[O-])cc12)c1ccccc1` (racemic), in [6], the inhibition was below 80%.

With `O=C(N[C@H]1CCc2ccccc21)C(=O)c1c[nH]c2ccc(Cl)cc12`, the inhibition in [6] was below 80%.

Consider `COc1ccc(NNC(=O)C(=O)c2c[nH]c3ccc([N+](=O)[O-])cc23)cc1`, for which, in [6], the inhibition was below 80%.

In [5], `COc1ccc(C(C)NC(=O)C(=O)c2c[nH]c3ccccc23)cc1OC` (racemic) registered a Ki of 850 nM.

With `C[C@@H](NC(=O)C(=O)c1c[nH]c2ccccc12)c1ccccc1`, the Ki was 5500 nM in assay [1], 1150 nM in assay [3] and 1310 nM in [5]. In assay [9], this compound returned an inhibition of 5%.

For `O=C(NC1Cc2ccccc2C1)C(=O)c1c[nH]c2ccc([N+](=O)[O-])cc12`, in assay [6], the inhibition was below 80%.

Compound `O=C(C(=O)N1Cc2ccccc2C1)c1c[nH]c2ccc(Cl)cc12` came in with an inhibition in assay [6] below 80%.

In the case of `O=C(NNc1ccc([N+](=O)[O-])cc1)C(=O)c1c[nH]c2ccc([N+](=O)[O-])cc12`, in [6], the inhibition was below 80%.

As to `COc1ccc(C(C)NC(=O)C(=O)c2c[nH]c3ccccc23)cc1` (racemic), the affinity in assay [5], expressed as Ki, was 1170 nM.

In turn, `COc1ccc(C(C)NC(=O)C(=O)c2c[nH]c3ccc([N+](=O)[O-])cc23)cc1` (racemic) gave a Ki in [5] of 113 nM.

Consider `O=C(NCc1ccc(Cl)cc1)C(=O)c1c[nH]c2ccc(Cl)cc12`, for which the inhibition in assay [6] was below 80%.

Regarding `C[C@@H](NC(=O)C(=O)c1c[nH]c2ccc([N+](=O)[O-])cc12)c1ccccc1`, the Ki turned out to be 239 nM in assay [1], 14 nM in [3], 283 nM in assay [4] and 17 nM in assay [5].

In assay [6], `Cc1ccc([C@H](C)NC(=O)C(=O)c2c[nH]c3ccc(Cl)cc23)cc1` gave an inhibition below 80%.

The compound `O=C(N[C@@H]1CCc2ccccc21)C(=O)c1c[nH]c2ccc(Cl)cc12` had a Ki in assay [5] of 80 nM.

In turn, `O=C(C(=O)N1Cc2ccccc2C1)c1c[nH]c2ccc([N+](=O)[O-])cc12` returned an inhibition in assay [6] below 80%.

As to `COc1ccc(C(C)NC(=O)C(=O)c2c[nH]c3ccc(Cl)cc23)cc1OC` (racemic), in assay [5], the affinity corresponds to a Ki of 153 nM.

In the case of `COc1ccc(C(C)NC(=O)C(=O)c2c[nH]c3ccc(Cl)cc23)cc1` (racemic), the Ki in assay [5] worked out at 103 nM.

Take `Cc1ccc([C@H](C)NC(=O)C(=O)c2c[nH]c3ccccc23)cc1`: in assay [6], the inhibition was below 80%.

In assay [6], `O=C(NNc1ccc([N+](=O)[O-])cc1)C(=O)c1c[nH]c2ccc(Cl)cc12` registered an inhibition below 80%.

In assay [6], `O=C(NC1Cc2ccccc2C1)C(=O)c1c[nH]c2ccccc12` returned an inhibition below 80%.

With `C[C@H](NC(=O)C(=O)c1c[nH]c2ccc(Cl)cc12)c1ccc([N+](=O)[O-])cc1`, the inhibition in [6] was below 80%.

`COc1ccc(NNC(=O)C(=O)c2c[nH]c3ccc(OC)cc23)cc1` registered an inhibition in assay [6] below 80%.

Regarding `N#CC(NC(=O)C(=O)c1c[nH]c2ccccc12)c1ccccc1` (racemic), the inhibition in [6] is below 80%.

In assay [5], `Cc1ccc([C@@H](C)NC(=O)C(=O)c2c[nH]c3ccc([N+](=O)[O-])cc23)cc1` yielded an inhibitory constant (Ki) of 34 nM.

`O=C(NCc1ccc([N+](=O)[O-])cc1)C(=O)c1c[nH]c2ccc(Cl)cc12` returned a Ki in assay [5] of 1370 nM.
